Test results taken from ChEMBL document CHEMBL1143990, “Design, synthesis and evaluation of antiinflammatory, analgesic and ulcerogenicity studies of novel S-substituted phenacyl-1,3,4-oxadiazole-2-thiol and Schiff bases of diclofenac acid as nonulcerogenic derivatives” (Bioorg Med Chem, 2008).

What was measured:
Rattus norvegicus [1] = experiment: Antiinflammatory activity against carrageenan-induced paw edema in orally dosed Wistar rat after 3 hrs relative to control; type: functional
Summary of the method: (§1)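 Wistar rats of either sex, 100–120 g, fasted 24 h with water available. Compounds were suspended in 1% aqueous CMC and given orally 1 h before 0.1 mL of freshly prepared 1.0% w/v carrageenan was injected subplantar into the right hind paw. Paw volume was measured before and after carrageenan. Change in paw volume is mean ± SD versus vehicle control, by one-way ANOVA with Dunnett's test.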

Rattus norvegicus [2] = experiment: Antiinflammatory activity against carrageenan-induced paw edema in orally dosed Wistar rat after 1 hr relative to control; type: functional; summary of the method: as §1
Rattus norvegicus [3] = experiment: Antiinflammatory activity against carrageenan-induced paw edema in orally dosed Wistar rat after 2 hrs relative to control; type: functional; summary of the method: as §1
Rattus norvegicus [4] = experiment: Gastric-ulcerogenic effect in Wistar rat at 10 mg/kg, po; type: ADME, organism-based; parameters: dose 10 mg/kg, route oral; conditions: in vivo
Summary of the method: (§2)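 Wistar rats of either sex (100–120 g), kept at 25 °C and 50% relative humidity on a 12 h light/dark cycle, fasted 24 h with water ad libitum. Compounds were suspended in 1% aqueous CMC and given orally; controls received vehicle. Ulceration was induced in a stress model with added cold stress. Gastric mucosa was scored, with severity index = treated mean score minus control mean. Ratio of ulcerated animals recorded. Mean ± SEM; one-way ANOVA with Dunnett's test. Tissue examined after H&E staining.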

Rattus norvegicus [5] = experiment: Gastric-ulcerogenic effect in Wistar rat at 50 mg/kg, po; type: ADME, organism-based; parameters: dose 50 mg/kg, route oral; conditions: in vivo; summary of the method: as §2
Mus musculus = experiment: Analgesic activity against acetic acid-induced writhing in Swiss Albino mouse at 10 mg/kg, po after 25 mins relative to control; type: functional
Summary of the method: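 Mice given compounds orally at 10 mg/kg, suspended in 1% aqueous sodium carboxymethyl cellulose. Vehicle-only controls were run. Acetic acid was used to induce writhing. Writhes were counted over 25 min after treatment and reported as mean ± SEM. Percent inhibition was calculated versus the vehicle control.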

Rattus norvegicus [6] = experiment: Induction of gastric ulcer in orally dosed Wistar rat assessed as stomach mucosal damage; type: organism-based; conditions: in vivo, po; summary of the method: as §2
Rattus norvegicus [7] = experiment: Gastric-ulcerogenic effect in Wistar rat at 30 mg/kg, po; type: ADME, organism-based; parameters: dose 30 mg/kg, route oral; conditions: in vivo; summary of the method: as §2

Compound | Inhibition (Rattus norvegicus [1]) [%] | Inhibition (Rattus norvegicus [2]) [%] | Inhibition (Rattus norvegicus [3]) [%] | Activity (Rattus norvegicus [4]) | Activity (Rattus norvegicus [5]) | inhibition in vivo at 10 mg/kg (Mus musculus) [%] | Activity (Rattus norvegicus [6]) | Activity (Rattus norvegicus [7]) | UI (Rattus norvegicus [4]) | UI (Rattus norvegicus [7])
Cc1ccc(/C=N/NC(=O)Cc2ccccc2Nc2c(Cl)cccc2Cl)cc1 | 68.62 | 20.99 | 43.09 |  |  |  |  |  |  | 
O=C(Cc1ccccc1Nc1c(Cl)cccc1Cl)N/N=C/c1ccccc1Cl | 60.99 | 13.54 | 40.2 |  |  |  |  |  |  | 
COc1ccc(/C=N/NC(=O)Cc2ccccc2Nc2c(Cl)cccc2Cl)cc1 | 73.36 | 27.21 | 51.88 | Non-toxic | Non-toxic | 53.9 | Non-toxic | Non-toxic |  | 
COc1cc(/C=N/NC(=O)Cc2ccccc2Nc2c(Cl)cccc2Cl)cc(OC)c1OC | 71.93 | 29.11 | 50.97 |  |  |  |  |  |  | 
O=C(CSc1nnc(Cc2ccccc2Nc2c(Cl)cccc2Cl)o1)c1ccc(O)cc1 | 71.99 | 31.55 | 48.91 |  |  | 68.2 |  |  |  | 
COc1cccc(C(=O)CSc2nnc(Cc3ccccc3Nc3c(Cl)cccc3Cl)o2)c1 | 74.23 | 23.8 | 52.09 | Non-toxic | Non-toxic | 66.9 | Non-toxic | Non-toxic |  | 
O=C(Cc1ccccc1Nc1c(Cl)cccc1Cl)N/N=C/c1ccc(Br)cc1 | 80.07 | 30.53 | 51.72 | Non-toxic | Non-toxic | 68.7 | Non-toxic | Non-toxic |  | 
O=C(CSc1nnc(Cc2ccccc2Nc2c(Cl)cccc2Cl)o1)c1ccc([N+](=O)[O-])cc1 | 67.19 | 20.99 | 45.64 |  |  |  |  |  |  | 
O=C(Cc1ccccc1Nc1c(Cl)cccc1Cl)N/N=C/c1ccccc1O | 72.88 | 31.38 | 46.96 | Non-toxic | Non-toxic | 60.5 | Non-toxic | Non-toxic |  | 
O=C(Cc1ccccc1Nc1c(Cl)cccc1Cl)N/N=C/C=C/c1ccccc1 | 72.76 | 32.28 | 48.81 |  |  | 45.3 |  |  |  | 
O=C(CSc1nnc(Cc2ccccc2Nc2c(Cl)cccc2Cl)o1)c1cccc(O)c1 | 69.89 | 17.94 | 44.53 |  |  |  |  |  |  | 
O=C(CSc1nnc(Cc2ccccc2Nc2c(Cl)cccc2Cl)o1)c1cccc([N+](=O)[O-])c1 | 60.39 | 28.34 | 49.47 |  |  |  |  |  |  | 
O=C(CSc1nnc(Cc2ccccc2Nc2c(Cl)cccc2Cl)o1)c1ccc(Br)cc1 | 71.05 | 26.02 | 45.16 |  |  | 55 |  |  |  | 
O=C(Cc1ccccc1Nc1c(Cl)cccc1Cl)N/N=C/c1ccc(F)cc1 | 60.34 | 16.64 | 41.35 |  |  |  |  |  |  | 
COc1ccc(C(=O)CSc2nnc(Cc3ccccc3Nc3c(Cl)cccc3Cl)o2)cc1OC | 72.63 | 23.43 | 48.63 | Non-toxic | Non-toxic | 51.4 | Non-toxic | Non-toxic |  | 
CN(C)c1ccc(/C=N/NC(=O)Cc2ccccc2Nc2c(Cl)cccc2Cl)cc1 | 69.39 | 28.2 | 48.75 |  |  |  |  |  |  | 
O=C(Cc1ccccc1Nc1c(Cl)cccc1Cl)N/N=C/c1cccc([N+](=O)[O-])c1 | 69.79 | 20.87 | 47.02 |  |  |  |  |  |  | 
O=C(Cc1ccccc1Nc1c(Cl)cccc1Cl)N/N=C/c1ccc(O)cc1 | 70.94 | 16.28 | 38.14 |  |  |  |  |  |  | 
O=C(CSc1nnc(Cc2ccccc2Nc2c(Cl)cccc2Cl)o1)c1ccc(Cl)c(Cl)c1 | 60.39 | 30.46 | 52.26 |  |  |  |  |  |  | 
O=C([O-])Cc1ccccc1Nc1c(Cl)cccc1Cl.[Na+] [DICLOFENAC SODIUM] | 71.3 | 28.69 | 48.99 |  |  | 64.7 |  |  | 1.8 | 2.1
